In ChEMBL document CHEMBL5030505, “Assessment of NR4A Ligands That Directly Bind and Modulate the Orphan Nuclear Receptor Nurr1” (J Med Chem, 2020):

Legend:
Assay type in all cases: cell-based
[1] = molecular target: Nuclear receptor subfamily 4 group A member 2 (Homo sapiens) (UniProt P43354); experiment: Modulation of full length human Nurr1 expressed in SKNBE(2) cells co-transfected with luciferase reporter plasmid harboring NBRE response element assessed as increase in luciferase activity incubated for 18 hrs by luciferase reporter-gene assay; settings: SKNBE2, filed as modulator
Chain of Nuclear receptor subfamily 4 group A member 2 (Homo sapiens) (P43354 whole entry): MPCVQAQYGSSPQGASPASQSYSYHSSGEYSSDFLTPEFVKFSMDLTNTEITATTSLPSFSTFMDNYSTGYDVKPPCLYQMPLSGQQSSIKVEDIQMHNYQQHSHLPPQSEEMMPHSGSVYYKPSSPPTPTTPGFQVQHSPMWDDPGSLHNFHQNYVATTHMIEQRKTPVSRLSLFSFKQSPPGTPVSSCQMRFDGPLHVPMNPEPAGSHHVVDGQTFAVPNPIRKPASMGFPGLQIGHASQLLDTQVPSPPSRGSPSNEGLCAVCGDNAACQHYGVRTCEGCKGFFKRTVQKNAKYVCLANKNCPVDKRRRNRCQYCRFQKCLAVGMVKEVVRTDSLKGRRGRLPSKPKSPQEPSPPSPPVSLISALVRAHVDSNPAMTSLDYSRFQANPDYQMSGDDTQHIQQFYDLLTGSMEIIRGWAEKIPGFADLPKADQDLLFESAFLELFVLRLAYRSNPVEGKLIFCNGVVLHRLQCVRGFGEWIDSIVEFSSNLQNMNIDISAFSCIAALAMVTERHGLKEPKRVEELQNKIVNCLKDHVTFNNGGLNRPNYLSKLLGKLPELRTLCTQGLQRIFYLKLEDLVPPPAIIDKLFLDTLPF
Outline: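 Transfection of SK-N-BE(2)-C cells (1:1 EMEM/F12, 10% FBS, 37°C, 5% CO2) used full-length Nurr1 alone (2 μg, no RXRα) with 3xNBRE- or 3xNurRE-luciferase reporter (6 μg) for 18 h. Cells were replated at 10,000/well for 4 h, then exposed to ligand or vehicle in quadruplicate for 18 h. Luminescence was expressed as fold over vehicle, as mean ± s.e.m. (n=4) from 2 independent experiments, one-way ANOVA against vehicle.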

[2] = molecular target: Nuclear receptor subfamily 4 group A member 2 (Homo sapiens) (UniProt P43354); experiment: Modulation of full length human Nurr1 expressed in PC12 cells co-transfected with luciferase reporter plasmid harboring NurRE response element assessed as increase in luciferase activity incubated for 18 hrs by luciferase reporter-gene assay; settings: PC-12, filed as modulator
Outline: (§1)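 Here PC12 cells (FK-12 medium, 15% horse serum, 2.5% FBS, 37°C, 5% CO2) received full-length Nurr1 (2 μg) without RXRα, plus 3xNBRE- or 3xNurRE-luciferase reporter (6 μg), for 18 h. Cells were replated at 10,000/well for 4 h, then treated with ligand or vehicle in quadruplicate for 18 h. Luciferase luminescence was normalized to vehicle-treated cells. Results are mean ± s.e.m. (n=4) from 2 independent experiments, with one-way ANOVA against vehicle.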

[3] = molecular target: Nuclear receptor subfamily 4 group A member 2 (Homo sapiens) (UniProt P43354); experiment: Modulation of full length human Nurr1 expressed in PC12 cells co-transfected with RXRalpha and luciferase reporter plasmid harboring NBRE response element assessed as increase in luciferase activity incubated for 18 hrs by luciferase reporter-gene assay; settings: PC-12, filed as modulator
Outline: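 PC12 cells were grown at 37°C and 5% CO2 in […] medium with 15% horse serum and 2.5% FBS. They were transfected with full-length Nurr1 (1 μg) plus full-length RXRα (1 μg) and 3xNBRE- or 3xNurRE-luciferase reporter (6 μg) for 18 h, then replated at 10,000 cells/well for 4 h. Ligand or vehicle (water, ethanol or DMSO) was added in quadruplicate for 18 h. Luminescence was read as fold change over vehicle. Results are mean ± s.e.m., n=4, from 2 independent experiments, analysed by one-way ANOVA against vehicle.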

[4] = molecular target: Nuclear receptor subfamily 4 group A member 2 (Homo sapiens) (UniProt P43354); experiment: Modulation of full length human Nurr1 expressed in PC12 cells co-transfected with luciferase reporter plasmid harboring NBRE response element assessed as increase in luciferase activity incubated for 18 hrs by luciferase reporter-gene assay; settings: PC-12, filed as modulator; outline: as §1
[5] = molecular target: Nuclear receptor subfamily 4 group A member 2 (Homo sapiens) (UniProt P43354); experiment: Modulation of full length human Nurr1 expressed in HEK293T cells co-transfected with luciferase reporter plasmid harboring NurRE response element assessed as increase in luciferase activity incubated for 18 hrs by luciferase reporter-gene assay; settings: filed as modulator
Outline: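 Full-length Nurr1 plasmid, alone (2 μg) or 1 μg plus full-length RXRα (1 μg), cotransfected with 3xNBRE- or 3xNurRE-luciferase reporter (6 μg) using Lipofectamine 2000, 18 h. Cells replated at 10,000/well for 4 h. Four ligand concentrations, or vehicle (water, ethanol or DMSO), added in quadruplicate for 18 h. Luciferase read. Fold change vs vehicle, mean ± s.e.m., one-way ANOVA vs vehicle.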

[6] = molecular target: Nuclear receptor subfamily 4immunitygroup A member 1 (Homo sapiens) (UniProt P22736); experiment: Modulation of full length human Nur77 expressed in SK-N-BE(2) cells co-transfected with luciferase reporter plasmid harboring NBRE response element assessed as increase in luciferase activity incubated for 18 by luciferase reporter gene assay; settings: SKNBE2, filed as modulator, time 18.0 hrs
Chain of Nuclear receptor subfamily 4immunitygroup A member 1 (Homo sapiens) (P22736 whole entry): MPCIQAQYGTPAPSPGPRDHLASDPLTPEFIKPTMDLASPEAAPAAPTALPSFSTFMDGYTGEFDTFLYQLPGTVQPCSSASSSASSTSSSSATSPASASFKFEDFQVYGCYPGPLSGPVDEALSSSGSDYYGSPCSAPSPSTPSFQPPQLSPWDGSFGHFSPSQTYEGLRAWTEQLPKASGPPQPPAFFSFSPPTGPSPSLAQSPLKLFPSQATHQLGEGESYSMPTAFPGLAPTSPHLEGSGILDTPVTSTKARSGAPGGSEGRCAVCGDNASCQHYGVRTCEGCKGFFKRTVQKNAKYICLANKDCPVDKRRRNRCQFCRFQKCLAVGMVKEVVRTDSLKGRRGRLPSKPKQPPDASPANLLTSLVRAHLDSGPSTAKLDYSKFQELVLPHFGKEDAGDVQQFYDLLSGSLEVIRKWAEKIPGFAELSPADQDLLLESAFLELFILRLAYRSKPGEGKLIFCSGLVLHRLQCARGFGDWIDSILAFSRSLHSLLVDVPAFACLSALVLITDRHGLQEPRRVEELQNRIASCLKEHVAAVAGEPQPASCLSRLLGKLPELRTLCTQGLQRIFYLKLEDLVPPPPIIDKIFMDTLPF
Outline: (§2)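 Cells seeded at 1.5 million per 10-cm dish. Next day they were transfected (Lipofectamine 2000) with full-length Nur77 or NOR-1 expression plasmid, either alone (2 μg) or 1 μg plus full-length RXRα (1 μg), and 3xNBRE- or 3xNurRE-luciferase reporter (6 μg), 18 h. Cells replated at 10,000/well, 4 h, then ligand dose response added in quadruplicate for 18 h. Luciferase luminescence read.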

[7] = molecular target: Nuclear receptor subfamily 4 group A member 3 (Homo sapiens) (UniProt Q92570); experiment: Modulation of full length human NOR1 expressed in SK-N-BE(2) cells co-transfected with RXRalpha and luciferase reporter plasmid harboring NurRE response element assessed as increase in luciferase activity incubated for 18 by luciferase reporter gene assay; settings: SKNBE2, filed as modulator, time 18.0 hrs; outline: as §2
Chain of Nuclear receptor subfamily 4 group A member 3 (Homo sapiens) (Q92570 whole entry): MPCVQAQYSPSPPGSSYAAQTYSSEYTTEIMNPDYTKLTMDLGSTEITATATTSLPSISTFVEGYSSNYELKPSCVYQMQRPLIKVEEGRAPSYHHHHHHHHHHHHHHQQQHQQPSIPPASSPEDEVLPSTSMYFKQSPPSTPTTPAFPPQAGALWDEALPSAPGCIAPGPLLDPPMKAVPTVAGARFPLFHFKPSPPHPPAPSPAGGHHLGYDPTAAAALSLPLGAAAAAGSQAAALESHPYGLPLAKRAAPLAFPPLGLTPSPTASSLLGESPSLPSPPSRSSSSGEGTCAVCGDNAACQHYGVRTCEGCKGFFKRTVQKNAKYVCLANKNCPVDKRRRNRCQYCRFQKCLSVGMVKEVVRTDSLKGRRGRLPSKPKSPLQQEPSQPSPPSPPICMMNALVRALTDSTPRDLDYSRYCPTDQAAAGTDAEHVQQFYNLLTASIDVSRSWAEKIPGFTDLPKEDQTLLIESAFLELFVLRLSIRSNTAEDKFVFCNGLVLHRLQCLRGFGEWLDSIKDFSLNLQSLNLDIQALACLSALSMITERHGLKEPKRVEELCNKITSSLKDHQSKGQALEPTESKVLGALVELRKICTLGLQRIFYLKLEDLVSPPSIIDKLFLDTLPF

[8] = molecular target: Nuclear receptor subfamily 4 group A member 3 (Homo sapiens) (UniProt Q92570); experiment: Modulation of full length human NOR1 expressed in SK-N-BE(2) cells co-transfected with RXRalpha and luciferase reporter plasmid harboring NBRE response element assessed as increase in luciferase activity incubated for 18 by luciferase reporter gene assay; settings: SKNBE2, filed as modulator, time 18.0 hrs; outline: as §2
[9] = molecular target: Nuclear receptor subfamily 4 group A member 3 (Homo sapiens) (UniProt Q92570); experiment: Modulation of full length human NOR1 expressed in SK-N-BE(2) cells co-transfected with luciferase reporter plasmid harboring NurRE response element assessed as increase in luciferase activity incubated for 18 by luciferase reporter gene assay; settings: SKNBE2, filed as modulator, time 18.0 hrs; outline: as §2
[10] = molecular target: Nuclear receptor subfamily 4immunitygroup A member 1 (Homo sapiens) (UniProt P22736); experiment: Modulation of full length human Nur77 expressed in HEK293 cells co-transfected with luciferase reporter plasmid harboring NBRE response element assessed as increase in luciferase activity incubated for 18 hrs by luciferase reporter gene assay; settings: filed as modulator; outline: as §2
[11] = molecular target: Nuclear receptor subfamily 4immunitygroup A member 1 (Homo sapiens) (UniProt P22736); experiment: Modulation of full length human Nur77 expressed in HEK293 cells co-transfected with luciferase reporter plasmid harboring NurRE response element assessed as increase in luciferase activity incubated for 18 hrs by luciferase reporter gene assay; settings: filed as modulator; outline: as §2
[12] = molecular target: Nuclear receptor subfamily 4immunitygroup A member 1 (Homo sapiens) (UniProt P22736); experiment: Modulation of full length human Nur77 expressed in HEK293 cells co-transfected with RXRalpha and luciferase reporter plasmid harboring NurRE response element assessed as increase in luciferase activity incubated for 18 hrs by luciferase reporter gene assay; settings: filed as modulator; outline: as §2
[13] = molecular target: Nuclear receptor subfamily 4 group A member 3 (Homo sapiens) (UniProt Q92570); experiment: Modulation of full length human NOR1 expressed in HEK293 cells co-transfected with luciferase reporter plasmid harboring NBRE response element assessed as increase in luciferase activity incubated for 18 hrs by luciferase reporter gene assay; settings: filed as modulator
Outline: (§3)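 Full-length NOR-1 plasmid was transfected via Lipofectamine 2000, either alone (2 μg) or at 1 μg with full-length RXRα (1 μg). It was paired with a 3xNBRE or 3xNurRE luciferase reporter (6 μg), 8 μg total DNA, for 18 h. Cells were replated at 10,000/well for 4 h, then given a full ligand dose response or vehicle in quadruplicate for 18 h. Luciferase was read; no EC50/IC50 was fitted.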

[14] = molecular target: Nuclear receptor subfamily 4 group A member 3 (Homo sapiens) (UniProt Q92570); experiment: Modulation of full length human NOR1 expressed in HEK293T cells co-transfected with RXRalpha luciferase reporter plasmid harboring NBRE response element assessed as increase in luciferase activity incubated for 18 hrs by luciferase reporter gene assay; settings: filed as modulator; outline: as §3
[15] = molecular target: Nuclear receptor subfamily 4 group A member 3 (Homo sapiens) (UniProt Q92570); experiment: Modulation of full length human NOR1 expressed in SK-N-BE(2) cells co-transfected with luciferase reporter plasmid harboring NBRE response element assessed as increase in luciferase activity incubated for 18 by luciferase reporter gene assay; settings: SKNBE2, filed as modulator, time 18.0 hrs; outline: as §2
[16] = molecular target: Nuclear receptor subfamily 4immunitygroup A member 1 (Homo sapiens) (UniProt P22736); experiment: Modulation of full length human Nur77 expressed in PC12 cells co-transfected with RXRalpha and luciferase reporter plasmid harboring NBRE response element assessed as increase in luciferase activity incubated for 18 by luciferase reporter gene assay; settings: PC-12, filed as modulator, time 18.0 hrs; outline: as §2
[17] = molecular target: Nuclear receptor subfamily 4immunitygroup A member 1 (Homo sapiens) (UniProt P22736); experiment: Modulation of full length human Nur77 expressed in PC12 cells co-transfected with RXRalpha and luciferase reporter plasmid harboring NurRE response element assessed as increase in luciferase activity incubated for 18 by luciferase reporter gene assay; settings: PC-12, filed as modulator, time 18.0 hrs; outline: as §2

Measured: Activity

CCN(CC)Cc1cc(Nc2ccnc3cc(Cl)ccc23)ccc1O [AMODIAQUINE]
active: [1] Dose-Dependent Effect | [2] Dose-Dependent Effect | [3] Dose-Dependent Effect | [4] Dose-Dependent Effect | [5] Dose-Dependent Effect | [6] Dose-Dependent Effect | [7] Dose-Dependent Effect | [8] Dose-Dependent Effect | [9] Dose-Dependent Effect | [10] Dose-Dependent Effect | [11] Dose-Dependent Effect | [12] Dose-Dependent Effect | [13] Dose-Dependent Effect | [14] Dose-Dependent Effect | [15] Dose-Dependent Effect | [16] Dose-Dependent Effect | [17] Dose-Dependent Effect

CCN(CC)CCCC(C)Nc1ccnc2cc(Cl)ccc12 (stereo unspecified) [CHLOROQUINE]
active: [1] Dose-Dependent Effect | [2] Dose-Dependent Effect | [3] Dose-Dependent Effect | [4] Dose-Dependent Effect | [5] Dose-Dependent Effect | [6] Dose-Dependent Effect | [7] Dose-Dependent Effect | [8] Dose-Dependent Effect | [9] Dose-Dependent Effect | [10] Dose-Dependent Effect | [11] Dose-Dependent Effect | [12] Dose-Dependent Effect | [13] Dose-Dependent Effect | [14] Dose-Dependent Effect | [15] Dose-Dependent Effect | [16] Dose-Dependent Effect | [17] Dose-Dependent Effect

CCCCCCCC(=O)c1c(O)cc(O)cc1CC(=O)OCC [CYTOSPORONE B]
active: [1] Dose-Dependent Effect | [2] Dose-Dependent Effect | [3] Dose-Dependent Effect | [4] Dose-Dependent Effect | [5] Dose-Dependent Effect | [6] Dose-Dependent Effect | [7] Dose-Dependent Effect | [8] Dose-Dependent Effect | [9] Dose-Dependent Effect | [10] Dose-Dependent Effect | [11] Dose-Dependent Effect | [12] Dose-Dependent Effect | [13] Dose-Dependent Effect | [14] Dose-Dependent Effect | [15] Dose-Dependent Effect | [16] Dose-Dependent Effect | [17] Dose-Dependent Effect
